This passage reports cytotoxicity results from ChEMBL document CHEMBL4513216, “Probing the Open Global Health Chemical Diversity Library for Multistage-Active Starting Points for Next-Generation Antimalarials” (ACS Infect Dis, 2020).

The series in a line: Toxicity liver stage against HepG2, at 10uM. The class given is cell-based. Set-up: test concentration 10 uM, cell line HepG2-A16-CD81EGFP. As to conditions: human, HepG2-A16-CD81EGFP cells; read-out: INHIBITION
In a few lines: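 Uninfected HepG2-A16-CD81EGFP cells, 3 × 10^3 per well, 1536-well, plated on prespotted compound at 10 μM final, parasite-free screening media added to match infected plates; puromycin 10 μM positive, DMSO 0.5% negative; run in parallel with 48 h PbLuc assay at 37 °C, 5% CO2; viability by CellTiter-Glo luminescence, normalized to controls.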
For `O=C(CC1CCCC1)NCCS(=O)(=O)N1CCN(c2ccccc2)CC1`, the cytotoxicity at 10 µM was -4.07%.
To `CN(c1cccnn1)C1CCN(C(=O)c2n[nH]c3c2CCC3)CC1` belongs 6.96%; to `O=C(N[C@@H]1CNCCC[C@H]1O)c1ccc(OCCN2CCOCC2)cc1`, 3.11%; to `Cn1cncc1-c1nnc([C@H]2CCN(CC3CCCCC3)C2)o1`, -4.65%.
As for `O=C(CC1CCCC1)N1CCN2C[C@@H](CO)[C@H](c3ccccc3)[C@H]2C1`, the cytotoxicity at 10 µM is -4.73%.
Turning to `COc1cccc(C(=O)NCC2CCN(C(=O)c3ccoc3)CC2)c1`, the cytotoxicity at 10 µM turned out to be 15.9%.
Regarding `CCS(=O)(=O)CCNC(=O)c1cc2n(n1)CCCO2`, the cytotoxicity at 10 µM is -8.81%.
As for `C[C@H]1C[C@H]2CN(C(=O)C3=CCCCC3)CC[C@H]2O1`, the figure is 4.76%; as for `CN(C)C(=O)NCc1nnc2n1CCN(Cc1ccsc1)C2`, 8.31%.
As for `COCCN1CCC2(COCc3c(C)nc(N(C)C)nc32)C1` (stereo unspecified), the cytotoxicity at 10 µM is -132%.
As for `CCN1C(=O)C[C@@H]2[C@@H]1CCN2S(=O)(=O)Cc1ccc(C)cc1`, the figure is -6.22%; as for `CNC(=O)c1cc2c(nc1NCC1CC1)CCN(c1ncccn1)CC2`, 0.283%; as for `Cc1cccc(CN2CC[C@@H]3[C@@H]2CCN3C(=O)c2cnoc2C)n1`, -21.1%.
As for `Cn1cc(Br)c(C(=O)NCCCn2cc(Br)cn2)n1`, the figure is -6.4%.
On to `COc1c(CC2CC(C(=O)O)=NO2)c(Br)c2c(c1OC)OCO2` (stereo unspecified), for which the cytotoxicity at 10 µM worked out at 6.36%.
To `OCc1n[nH]c(-c2ccc(F)cc2)n1` belongs -4.64%; to `Cc1sc(C(=O)NC(C)C)cc1S(=O)(=O)N(C)C`, -7.84%.
As for `Cc1cncnc1C1CCN(CC(N)=O)CC1`, the figure is -6.84%; as for `CC(C)CC(=O)N1CCC(c2nnc3n2CCCCC3)CC1`, -28%.
With `Cc1ccnc(C2CCCN2C(=O)CN(C)C)n1` (stereo unspecified), the cytotoxicity at 10 µM is -19.1%.
To `Cc1cc2c(=O)n3c(nc2s1)CCN(C(=O)c1ccnn1C)CC3` belongs -4.08%; to `CCc1nnc2n1CCN(C(=O)C1CCC(n3cccc3)CC1)C2` (stereo unspecified), -1.5%; to `O=C(c1cnc(-c2ccccc2)nc1)N1CCOC2(CCCC2)C1`, -1.39%.
To `Cc1noc(C)c1NC(=O)Cn1cc(Br)ccc1=O` belongs 8.99%; to `CCN(Cc1ccc(C#N)cc1F)C(=O)C(C)(C)C`, 5.73%; to `Cc1cc(NCc2cn(C)nc2-c2cccnc2)n(C)n1`, 12%.
For the compound `Cc1c(NC(=O)NC(C)CCO)cccc1OC1CCCC1` (stereo unspecified), the cytotoxicity at 10 µM is -7.18%.
Regarding `NC(=O)c1cn[nH]c1NC(=O)c1ccc2c(c1)OCO2`, the cytotoxicity at 10 µM was 1.03%.
As to `O=C(COC1CCCC1)NCc1ccc(O)c(F)c1`, the cytotoxicity at 10 µM was -2.43%.
To `Cn1nc2c(cc1=O)CN(CCCOc1ccc(C#N)cc1)CC2` belongs 22.9%; to `Cc1noc(NCc2ccc(F)cc2F)n1`, -4.49%; to `CC(Cc1c(F)cccc1F)NC(=O)CN(CC(N)=O)C(C)C` (stereo unspecified), -10.5%.
To `CN(C)CCSc1ccc(NC(=O)c2nccn3ccnc23)cc1` belongs -6.25%.
`COCCN(Cc1ccc(F)cc1Cl)C(=O)c1c(C)noc1C`: the cytotoxicity at 10 µM was -1.82%.
As to `CCn1cnnc1C1CCN(C(=O)c2cnn(C(C)(C)C)c2)CC1`, the cytotoxicity at 10 µM worked out at 4.78%.
As to `CC(C)(O)CSCCNC(=O)c1ccc(F)cc1Cl`, the cytotoxicity at 10 µM is -10.9%.
To `Clc1cncc(NCc2cccc(COC3CCOCC3)c2)n1` belongs 14.6%; to `O=C(c1ncoc1-c1ccco1)N(Cc1ccco1)CC1CCCO1` (stereo unspecified), -2.05%.
As for `COc1ccc(CSc2nnc(N)n2C2CC2)cc1F`, the figure is 5.11%.
As for `CC(c1ccc(-n2cncn2)cc1)N(C)Cc1ccccn1` (stereo unspecified), the figure is 8.86%; as for `O=C(NCCOCC1CC1)Nc1ccc(F)cc1`, 9.28%.
Turning to `CN(CC(=O)NC(C)(C#N)C1CC1)Cc1nnc(C2CC2)n1C` (stereo unspecified), the cytotoxicity at 10 µM is 7.32%.
To `Cc1cccc(N2CCN(C(=O)CCc3ccsc3)C(C)C2)n1` (stereo unspecified) belongs 18.4%.
To `CCOc1ccnc(N2CCN(C(=O)CCc3ccncc3)CC2)n1` belongs -0.662%; to `CCc1nc(CCNC(=O)NC2CC2)sc1C`, -14.4%.
To `O=C(NC1(c2nnn(CCO)n2)CCCC1)c1ccccc1` belongs 14.8%; to `c1coc(-c2noc(CN3CCC(c4ccn[nH]4)CC3)n2)c1`, -8.19%; to `COc1ccnc(N2CCN(C(=O)c3csc(C4CC4)n3)CC2)n1`, 4.85%.
For `COc1ccc(F)cc1C(C)NC(=O)c1nnc(C)s1` (stereo unspecified), the cytotoxicity at 10 µM was -0.213%.
As for `CN(C)S(=O)(=O)N1CCN(c2nccc(C(F)(F)F)n2)CC1`, the figure is -7.04%; as for `Cc1cc(C)n(CCCNC(=O)C(C)NC(=O)c2ccccc2Cl)n1` (stereo unspecified), -0.136%.
As for `COCC1CN(C(=O)c2ccco2)Cc2nccn2C1` (stereo unspecified), the figure is -107%; as for `CN(C)CCO[C@H]1CN(C(=O)c2cscn2)[C@@H]2COC[C@H]12`, 1.43%.
On to `CCOC[C@@H]1CC[C@H]2[C@H](CCN2S(=O)(=O)c2ccc(F)cc2)O1`, for which the cytotoxicity at 10 µM came out at 1.39%.
With `CN1C(=O)CC(c2cnn(C)c2)C12CCN(C(=O)C1CC=CC1)CC2` (stereo unspecified), the cytotoxicity at 10 µM amounted to 5.84%.
As for `CC(C)NC(=O)N1CC(=O)c2sc(NC3CCCCC3)nc2C1`, the figure is -7.91%.
As for `COc1cccc(CN(C)C(C)c2ccon2)c1OCCn1ccnc1` (stereo unspecified), the figure is -5.17%; as for `O=C(c1csc2nc(-c3ccc(Cl)cc3)cn12)N1CCCC(CO)C1` (stereo unspecified), 2.2%; as for `COCCn1cnnc1CCn1ccnc1-c1ccccc1Cl`, -8.25%.
As for `COc1ccc(-c2ccc(C(=O)N3CCC[C@@H]3CO)o2)cc1`, the figure is 7.44%; as for `O=C(NCc1c[nH]c(=O)[nH]c1=O)C1CCOc2ccccc2C1` (stereo unspecified), -3.03%.
On to `O=C1CCC2(CCNCC2)CN1CCCNc1cccnc1`, for which the cytotoxicity at 10 µM is -6.46%.
To `OCC(O)CN1CCc2onc(-c3ccc(C(F)(F)F)cc3)c2C1` (stereo unspecified) belongs -3.24%; to `Cc1nonc1C1CCCN1C(=O)c1cn2ccsc2n1` (stereo unspecified), 9.59%.
With `COCCc1nc(CN2CC(C)(c3ccccc3)CCC2=O)no1` (stereo unspecified), the cytotoxicity at 10 µM was -3.07%.
As for `CN1CCN(C(=O)c2cccc(S(=O)(=O)NCC3(C)COC3)c2)CC1`, the figure is -14.1%.
As for `Cc1cc(CNC(=O)c2cn(CCC3CCCCN3)nn2)on1` (stereo unspecified), the figure is -7.19%; as for `CCn1cnnc1CN(C)c1nccc(C2CCCC2)n1`, 0.998%; as for `O=C(NCc1cnn2ccccc12)NC1CCCC1`, -2.91%.
As for `Cc1nn(C2CCCCC2)c2nc(C(C)(C)CN3CCOCC3)[nH]c12`, the figure is -3.64%; as for `O=C(CSc1ccncc1)N1CCC2(CC1)c1ccccc1CC2O` (stereo unspecified), -2.36%; as for `CC1CCN(S(=O)(=O)N2CCCC(c3cccc(C(=O)O)c3)C2)CC1` (stereo unspecified), -13.3%.
Turning to `Cc1cccc(N2CCC3(CCCN3Cc3c(C)nn(C)c3C)CC2)n1`, the cytotoxicity at 10 µM is -8.35%.
As for `O=C(O)c1cccc(C2CCCN(S(=O)(=O)N3CCOCC3)C2)c1` (stereo unspecified), the figure is 9.45%; as for `CCCn1nc(C)c(CNC(=O)C2COc3c(cccc3OC)C2)c1C` (stereo unspecified), -11.8%.
Turning to `COc1nc(C)c(C(=O)N(C)Cc2nc(-c3ccccn3)no2)s1`, the cytotoxicity at 10 µM was -8.44%.
To `Cc1cc(C[C@@H]2COC[C@@H]2NC(=O)CN2CCCN(C)CC2)on1` belongs -15%; to `O=C(c1ccccc1-c1ccccc1)N1CCOC2(CNCCOC2)C1` (stereo unspecified), -16.2%.
For `O=C(CSCC1CC1)N1CCCC(c2nccn2Cc2ccncc2)C1` (stereo unspecified), the cytotoxicity at 10 µM is -13.3%.
Take `Cc1cc(C)n(CCC(=O)N2CCC(Nc3cccnn3)CC2)n1`: the cytotoxicity at 10 µM was -6.36%.
As for `COc1ccccc1CNC(=O)Cn1nc(-c2ccc(F)cc2)oc1=O`, the cytotoxicity at 10 µM was -10.8%.
To `CS(=O)(=O)Cc1ccc(C(=O)NC2CCc3nccn3C2)o1` (stereo unspecified) belongs -8.77%; to `O=C(CSc1ccc(F)cc1F)NS(=O)(=O)c1ccc2c(c1)OCCO2`, -10.7%; to `Cc1cc(NC(=O)NCC(C)N2CCOCC2)n(C)n1` (stereo unspecified), -18.3%.
To `O=C(c1ccn(-c2ccc(F)cc2)n1)N1CCCC(n2ccnc2)C1` (stereo unspecified) belongs -16.3%; to `Cc1ccc(OCCC(=O)N2CCC(c3nncn3C)CC2)c(C)c1`, -6.27%.
As for `COCCOc1ccc(NC(=O)N2CCCC2c2cccs2)cn1` (stereo unspecified), the figure is -3.17%; as for `COCC(c1cccc(C(F)(F)F)c1)N(C)C(=O)c1cc(C)n[nH]1` (stereo unspecified), -14.1%.
Consider `CN1CC2(CCN(Cc3cccnc3)CC2)c2cccc(F)c21`, for which the cytotoxicity at 10 µM stood at 10.7%.
As for `CC(C)OCCCN(Cc1ccncc1)Cc1cc(F)ccc1F`, the figure is -29.2%; as for `OC(CN1CCN(Cc2cccc(F)c2)CC1)C1CC1` (stereo unspecified), -2.45%; as for `O=C(c1cnccn1)N1CCCC2(CCN(c3ccccn3)C2)C1` (stereo unspecified), 5.77%.
As for `Fc1cnc(N2CCCn3c(CN4CCOCC4)nnc3C2)nc1`, the figure is -138%.
As for `COCCN1C[C@@H]2CCCO[C@@H]2[C@H](NC(=O)c2cnccn2)C1`, the cytotoxicity at 10 µM is 0.766%.
Turning to `Cc1csc(NC(=O)[C@@H]2C[C@H]3[C@H](CCN3c3ncccn3)O2)n1`, the cytotoxicity at 10 µM is -13.8%.
As for `O=C(c1ccccn1)N1C[C@H]2CC[C@@H](C1)N(C(=O)CCc1ccsc1)C2`, the figure is -12.7%.
